# Values joined by “and” are separate entries in the source; they are usually repeats but may differ in a detail not shown here. Identical values can stand only once. Like-named read-outs stand apart in the source and are kept apart here. {FAM} = fluorescein (FAM) label
# T1: AGT (Homo sapiens, UniProt P16455)
# T1 sequence (P16455 with tags, fused parts or gaps limits assumed): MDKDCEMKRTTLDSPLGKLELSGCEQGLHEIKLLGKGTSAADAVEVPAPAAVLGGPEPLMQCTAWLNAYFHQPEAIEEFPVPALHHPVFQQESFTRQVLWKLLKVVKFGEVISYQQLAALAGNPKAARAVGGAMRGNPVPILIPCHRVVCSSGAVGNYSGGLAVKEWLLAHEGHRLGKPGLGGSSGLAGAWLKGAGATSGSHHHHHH
# T2: benzyl-AGT (Homo sapiens, UniProt P16455, A204H/G205H/N207H/P202H/P203H/R206H)
# T2 sequence (P16455 with tags, fused parts or gaps): T1 sequence (P16455 with tags, fused parts or gaps limits assumed)
# B1: 3'-FAM-Oligo A (ssDNA)
# DNA: AGTCAGTCAGTCAGTC
# B2: 5'-FAM-Oligo A (ssDNA)
# DNA: AGTCAGTCAGTCAGTC
# B3: 3'-FAM-Oligo F (ssDNA)
# DNA: AGTCAGTCAGTCAGTCAGTCAGTCAG
# B4: 5'-FAM-Oligo F (ssDNA)
# DNA: AGTCAGTCAGTCAGTCAGTCAGTCAG
# Tests used:
# [1] = molecular target: T1, AGT; assay: DNA alkyltransferase assay; format: biochemical
# [2] = molecular target: T1, AGT; assay: Binding of free dye to AGT detected by fluorescence anisotropy
# Method in brief: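 Each step equilibrated 1 h at 4°C before reading anisotropy, with emission intensity also recorded. Fractional saturation Y = (A − A0)/(Amax − A0), where A0 is dye without protein and Amax the saturated complex, plotted against AGT concentration.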
# [3] = molecular target: T1, AGT; conditions: AGT binding single-stranded DNA; for Hill coefficient (n) from anisotropy measurements / Hill coefficient (n) from intensity measurements: 4°C; for Ka from anisotropy measurements: apparent association constant
# [4] = molecular target: T1, AGT; assay: Sedimentation equilibrium analysis of AGT-DNA complexes; format: binding; conditions: mean ± SEM for ≥3 determinations, 4°C
# [5] = molecular target: T2, benzyl-AGT; assay: Mobility shift titration of 32P-labeled 24-mer DNA with benzyl-AGT; format: binding; conditions: AGT modified with O^6-benzylguanine
# [6] = molecular target: T2, benzyl-AGT; assay: Binding of FAM to benzyl-AGT detected by fluorescence anisotropy
# [7] = molecular target: T1, AGT; assay: Mobility shift assay: inhibition of AGT DNA binding; conditions: IC50 for inhibition of DNA binding
# [8] = molecular target: T3, O6-alkylguanine-DNA alkyltransferase (AGT, MGMT) (human, UniProt P16455 1-201); assay: fluorescence anisotropy
# [9] = molecular target: T3, O6-alkylguanine-DNA alkyltransferase …; assay: fluorescence anisotropy; remark: listed apart in the source
# [10] = molecular target: T3, O6-alkylguanine-DNA alkyltransferase …; assay: fluorescence anisotropy; remark: listed apart in the source
# [11] = molecular target: T3, O6-alkylguanine-DNA alkyltransferase …; assay: fluorescence anisotropy; remark: listed apart in the source
molecule,measurement,setting,value
"O=S(=O)(O)c1cccc2c(-c3ccc(Nc4ccccc4)c4c(S(=O)(=O)O)cccc34)ccc(Nc3ccccc3)c12 [Bis-ANS, 4,4′-bis(phenylamino)-[1,1′-Binaphthalene]-5,5′-disulfonic acid]",IC50,[1],48.6 µM
same,Kd,[2],33.1 µM
"5′-(FAM)-26-mer Oligo F: 5′- (FAM)AGTCAGTCAGTCAGTCAGTCAGTCAG -3′ (DNA AGTCAGTCAGTCAGTCAGTCAGTCAG; DNA, 5' {FAM}, backbone not given here)",Hill coefficient (n) from anisotropy measurements,[3],2.02 ± 0.17
same,Hill coefficient (n) from intensity measurements,[3],2.92 ± 0.62
same,Ka from anisotropy measurements,[3],3.33 ± 0.15 × 10^5 M^−1
same,Stoichiometry of saturated AGT-DNA complex,[4],6.59 ± 0.20
"Cc1ccc2c(c1)sc(-c1ccc(N(C)C)cc1)[n+]2C [ThT, Thioflavin T]",IC50,[1],217 µM
Unmodified 26-mer: 5′- AGTCAGTCAGTCAGTCAGTCAGTCAG -3′ (DNA AGTCAGTCAGTCAGTCAGTCAGTCAG; unmodified DNA),Stoichiometry of saturated AGT-DNA complex,[4],5.89 ± 0.07
Unmodified 16-mer Oligo A: 5′- AGT CAG TCA GTC AGT C -3′ (DNA AGTCAGTCAGTCAGTC; unmodified DNA),Stoichiometry of saturated AGT-DNA complex,[4],3.86 ± 0.08
"3′-(FAM)-26-mer Oligo F: 5′- AGTCAGTCAGTCAGTCAGTCAGTCAG(FAM) -3′ (DNA AGTCAGTCAGTCAGTCAGTCAGTCAG; DNA, 3' {FAM}, backbone not given here)",Hill coefficient (n) from anisotropy measurements,[3],2.13 ± 0.14
same,Hill coefficient (n) from intensity measurements,[3],3.33 ± 0.27
same,Ka from anisotropy measurements,[3],3.30 ± 0.12 × 10^5 M^−1
same,Stoichiometry of saturated AGT-DNA complex,[4],6.38 ± 0.21
Nc1nc(OCc2ccccc2)c2nc[nH]c2n1 [O^6-benzylguanine],residual AGT activity in DNA repair after treatment,"[1]; AGT modified with O^6-benzylguanine (37°C, 50mM Tris, pH 7.6, 1mM EDTA, 5 mM DTT)",< 1%
same,DNA binding of treated AGT,[5],fully-competent in DNA binding
same,apparent stoichiometry n of DNA binding,[5]; duplex 24mer DNA,5.5 ± 0.2
"O=C(O)c1ccc(C(=O)O)c(-c2c3ccc(=O)cc-3oc3cc(O)ccc23)c1 [FAM, 6-Carboxyfluorescein]",concentration sufficient to completely inhibit AGT activity,[1],1.8 mM
same,Kd,[6],82.2 µM
same,IC50,"[7]; duplex 24mer 0.17μM, AGT 3.9μM, 20°C",76.3 µM
same,IC50,"[7]; electrophoretic analysis, approximate value",~76 µM
same,Kd,"[2]; Kd, apparent, from fluorescence anisotropy data, single-site (1:1) fit, unmodified AGT, 4°C, no DNA",13 µM and 12.7 µM
same,apparent binding affinity K (Ka),"[2]; fluorescence anisotropy, Eq. 5 with n = 1, 4°C",7.84 ± 0.24 × 10^4 M^−1 and 7.8 × 10^4 M^−1
"Nc1nc2c(ncn2[C@@H]2O[C@H](COP(=O)(O)O)[C@@H](O)[C@H]2O)c(=O)[nH]1 [5′-GMP, guanosine 5′ monophosphate]",IC50,[1],34.6 µM
B1,Ka,[8],282000 M⁻¹
B2,Ka,[9],295000 M⁻¹
B3,Ka,[10],330000 M⁻¹
B4,Ka,[11],333000 M⁻¹
